Experimental data from ChEMBL document CHEMBL1124366, “Synthesis and biological properties of N63-carboxamides of teicoplanin antibiotics. Structure-activity relationships” (J Med Chem, 1989).
Values after ≈ are worked out from the molar mass of the structure shown.

Experiments:
Streptococcus pyogenes [1] = assay: In vitro minimum inhibitory concentration against Streptococcus pyogenes C 203; type: functional
[2] = test system: Ac2-L-Lys-D-Ala-D-Ala peptide; assay: Association constant with Ac2-L-Lys-D-Ala-D-Ala
Method in brief: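 UV difference spectroscopy at 24 ± 2 °C in 4-cm unthermostated cells. Antibiotic was at 30 μM in 10% MeOH in sodium phosphate buffer, pH 9, and titrated with Ac2-L-Lys-D-Ala-D-Ala. ΔA was monitored at 294 nm. Ka was taken from the slope of a Scatchard plot.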

Enterococcus faecalis = assay: In vitro minimum inhibitory concentration against Streptococcus faecalis ATCC 7080; type: functional
[3] = test system: Staphylococcus epidermidis; assay: In vitro minimum inhibitory concentration against Staphylococcus epidermis ATCC 12228; type: functional
Streptococcus pneumoniae = assay: In vitro minimum inhibitory concentration against Streptococcus pneumoniae UC41; type: functional
Streptococcus pyogenes [4] = assay: Subcutaneously administration into mice infected with Streptococcus pyogenes C 203; type: functional; conditions: sc
Method in brief: (§1)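 Mice (five per treatment group, five groups) infected intraperitoneally with about 10⁵ cells of Strep. pyogenes C 203, about 100× the LD50. ED50 (mg/kg) was calculated from the percentage of mice surviving at each dose on day 7.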

Staphylococcus aureus = assay: In vitro minimum inhibitory concentration against Staphylococcus aureus Tour; type: functional
Streptococcus pyogenes [5] = assay: In vivo effective dose given perorally to mice infected with Streptococcus pyogenes C 203; type: functional; conditions: po; method in brief: as §1
Gram-negative bacteria = assay: Minimum inhibitory concentration of compound against Gram negative bacteria
Proteus vulgaris = assay: In vitro minimum inhibitory concentration against Proteus vulgaris X 19 ATCC 881; type: functional
Escherichia coli = assay: In vitro minimum inhibitory concentration against Escherichia coli SKF 12140; type: functional
[6] = test system: Staphylococcus haemolyticus; assay: In vitro minimum inhibitory concentration against Staphylococcus hemolyticus 602 cell line; type: functional; conditions: strain 602
Pseudomonas aeruginosa = assay: In vitro minimum inhibitory concentration against Pseudomonas aeruginosa ATCC 10145; type: functional
Bacteria = assay: Minimum inhibitory concentration of compound against Gram negative bacteria; type: functional

Row | SMILES | MIC (Streptococcus pyogenes [1]) [µg/mL] | Ka [2] [M⁻¹] | MIC (Enterococcus faecalis) [µg/mL] | MIC [3] [µg/mL] | MIC (Streptococcus pneumoniae) [µg/mL] | ED50 (Streptococcus pyogenes [4]) [mg/kg] | MIC (Staphylococcus aureus) [µg/mL] | ED50 (Streptococcus pyogenes [5]) [mg/kg] | MIC (Gram-negative bacteria) [µg/mL] | MIC (Proteus vulgaris) [µg/mL] | MIC (Escherichia coli) [µg/mL] | MIC [6] [µg/mL] | MIC (Pseudomonas aeruginosa) [µg/mL] | MIC (Bacteria) [µg/mL]
1 | CCOC(=O)CNC(=O)[C@H]1NC(=O)[C@H]2NC(=O)[C@H](NC(=O)[C@@H]3NC(=O)[C@H]4NC(=O)[C@@H](Cc5ccc(c(Cl)c5)Oc5cc3cc(c5O[C@@H]3O[C@@H](CO)[C@@H](O)[C@H](O)[C@@H]3NC(=O)CCCCCCC(C)C)Oc3ccc(cc3Cl)[C@H]2O[C@@H]2O[C@@H](CO)[C@@H](O)[C@H](O)[C@@H]2NC(C)=O)NC(=O)[C@H](N)c2ccc(O)c(c2)Oc2cc(O)cc4c2)c2ccc(O)c(c2)-c2c(O[C@H]3O[C@H](CO)[C@@H](O)[C@@H](O)[C@@H]3O)cc(O)cc21 | 0.06 (≈ 0.0305 µM) | 120000 | 0.12 (≈ 0.0611 µM) | 0.12 (≈ 0.0611 µM) | 0.06 (≈ 0.0305 µM) | 0.1 | 0.25 (≈ 0.127 µM) | > 300 |  |  |  |  |  | 
2 | CCN(CC)CCCNC(=O)[C@H]1NC(=O)[C@H]2NC(=O)[C@H](NC(=O)[C@@H]3NC(=O)[C@H]4NC(=O)[C@@H](Cc5ccc(c(Cl)c5)Oc5cc3cc(c5O)Oc3ccc(cc3Cl)[C@H]2O[C@@H]2O[C@@H](CO)[C@@H](O)[C@H](O)[C@@H]2NC(C)=O)NC(=O)[C@H](N)c2ccc(O)c(c2)Oc2cc(O)cc4c2)c2ccc(O)c(c2)-c2c(O[C@H]3O[C@H](CO)[C@@H](O)[C@@H](O)[C@@H]3O)cc(O)cc21 | 0.12 (≈ 0.0716 µM) |  | 0.5 (≈ 0.298 µM) | 0.06 (≈ 0.0358 µM) | 0.5 (≈ 0.298 µM) | 0.3 | 0.25 (≈ 0.149 µM) |  | > 128 |  |  |  |  | 
3 | CN(C)CCCCCCCNC(=O)[C@H]1NC(=O)[C@H]2NC(=O)[C@H](NC(=O)[C@@H]3NC(=O)[C@H]4NC(=O)[C@@H](Cc5ccc(c(Cl)c5)Oc5cc3cc(c5O)Oc3ccc(cc3Cl)[C@H]2O)NC(=O)[C@H](N)c2ccc(O)c(c2)Oc2cc(O)cc4c2)c2ccc(O)c(c2)-c2c(O)cc(O)cc21 | 0.06 (≈ 0.0448 µM) | 50000 | 0.12 (≈ 0.0896 µM) | 0.06 (≈ 0.0448 µM) | 0.12 (≈ 0.0896 µM) | 0.95 | 0.06 (≈ 0.0448 µM) |  |  | 128 (≈ 95.6 µM) | 16 (≈ 11.9 µM) | 0.12 (≈ 0.0896 µM) | 128 (≈ 95.6 µM) | 
4 | N[C@H]1C(=O)N[C@@H]2Cc3ccc(c(Cl)c3)Oc3cc4cc(c3O)Oc3ccc(cc3Cl)[C@@H](O)[C@@H]3NC(=O)[C@H](NC(=O)[C@@H]4NC(=O)[C@@H](NC2=O)c2cc(O)cc(c2)Oc2cc1ccc2O)c1ccc(O)c(c1)-c1c(O)cc(O)cc1[C@@H](C(=O)NC(CCC(=O)O)C(=O)O)NC3=O (stereo not given in full) | 0.12 (≈ 0.0904 µM) | 82000 | 0.5 (≈ 0.376 µM) | 0.12 (≈ 0.0904 µM) | 0.12 (≈ 0.0904 µM) | 5 | 0.12 (≈ 0.0904 µM) |  |  | > 128 | > 128 |  | > 128 | 
5 | CC(=O)N[C@@H]1[C@H](O[C@@H]2c3ccc(c(Cl)c3)Oc3cc4cc(c3O)Oc3ccc(cc3Cl)C[C@H]3NC(=O)[C@H](N)c5ccc(O)c(c5)Oc5cc(O)cc(c5)[C@H](NC3=O)C(=O)N[C@H]4C(=O)N[C@H]3C(=O)N[C@@H]2C(=O)N[C@H](C(=O)NCCN2CCOCC2)c2cc(O)cc(O[C@H]4O[C@H](CO)[C@@H](O)[C@@H](O)[C@@H]4O)c2-c2cc3ccc2O)O[C@@H](CO)[C@@H](O)[C@@H]1O | 0.12 (≈ 0.0716 µM) |  | 1 (≈ 0.596 µM) | 0.06 (≈ 0.0358 µM) | 0.5 (≈ 0.298 µM) | 1.6 | 0.25 (≈ 0.149 µM) |  | > 128 |  |  |  |  | 
6 | CC(=O)N[C@@H]1[C@H](O[C@@H]2c3ccc(c(Cl)c3)Oc3cc4cc(c3O)Oc3ccc(cc3Cl)C[C@H]3NC(=O)[C@H](N)c5ccc(O)c(c5)Oc5cc(O)cc(c5)[C@H](NC3=O)C(=O)N[C@H]4C(=O)N[C@H]3C(=O)N[C@@H]2C(=O)N[C@H](C(=O)NCCN2CCCC2)c2cc(O)cc(O[C@H]4O[C@H](CO)[C@@H](O)[C@@H](O)[C@@H]4O)c2-c2cc3ccc2O)O[C@@H](CO)[C@@H](O)[C@@H]1O | 0.12 (≈ 0.0723 µM) |  | 0.5 (≈ 0.301 µM) | 0.25 (≈ 0.151 µM) | 0.5 (≈ 0.301 µM) | 0.41 | 0.25 (≈ 0.151 µM) |  | > 128 |  |  |  |  | 
7 | N[C@H]1C(=O)N[C@@H]2Cc3ccc(c(Cl)c3)Oc3cc4cc(c3O)Oc3ccc(cc3Cl)[C@@H](O)[C@@H]3NC(=O)[C@H](NC(=O)[C@@H]4NC(=O)[C@@H](NC2=O)c2cc(O)cc(c2)Oc2cc1ccc2O)c1ccc(O)c(c1)-c1c(O)cc(O)cc1[C@@H](C(=O)O)NC3=O [TEICOPLANIN AGLYCON] | 0.12 (≈ 0.1 µM) | 30000 | 0.12 (≈ 0.1 µM) | 0.016 (≈ 0.0133 µM) | 0.12 (≈ 0.1 µM) | 0.95 | 0.06 (≈ 0.05 µM) |  |  | 128 (≈ 107 µM) | 64 (≈ 53.4 µM) | 0.25 (≈ 0.209 µM) | > 128 | 
8 | CNCCCNC(=O)[C@H]1NC(=O)[C@H]2NC(=O)[C@H](NC(=O)[C@@H]3NC(=O)[C@H]4NC(=O)[C@@H](Cc5ccc(c(Cl)c5)Oc5cc3cc(c5O[C@@H]3O[C@@H](CO)[C@@H](O)[C@H](O)[C@@H]3NC(=O)CCCCCCC(C)C)Oc3ccc(cc3Cl)[C@H]2O[C@@H]2O[C@@H](CO)[C@@H](O)[C@H](O)[C@@H]2NC(C)=O)NC(=O)[C@H](N)c2ccc(O)c(c2)Oc2cc(O)cc4c2)c2ccc(O)c(c2)-c2c(O[C@H]3O[C@H](CO)[C@@H](O)[C@@H](O)[C@@H]3O)cc(O)cc21 | 0.06 (≈ 0.0308 µM) | 66000 | 0.12 (≈ 0.0615 µM) | 0.06 (≈ 0.0308 µM) | 0.12 (≈ 0.0615 µM) | 0.14 | 0.12 (≈ 0.0615 µM) | 112 |  |  |  | 0.12 (≈ 0.0615 µM) |  | 
9 | CCCCN(CCCC)CCCNC(=O)[C@H]1NC(=O)[C@H]2NC(=O)[C@H](NC(=O)[C@@H]3NC(=O)[C@H]4NC(=O)[C@@H](Cc5ccc(c(Cl)c5)Oc5cc3cc(c5O)Oc3ccc(cc3Cl)[C@H]2O[C@@H]2O[C@@H](CO)[C@@H](O)[C@H](O)[C@@H]2NC(C)=O)NC(=O)[C@H](N)c2ccc(O)c(c2)Oc2cc(O)cc4c2)c2ccc(O)c(c2)-c2c(O[C@H]3O[C@H](CO)[C@@H](O)[C@@H](O)[C@@H]3O)cc(O)cc21 | 0.12 (≈ 0.0693 µM) |  | 0.5 (≈ 0.289 µM) | 0.06 (≈ 0.0346 µM) | 0.5 (≈ 0.289 µM) | 0.18 | 1 (≈ 0.577 µM) |  | > 128 |  |  |  |  | 
10 | CC(=O)N[C@@H]1[C@H](O[C@@H]2c3ccc(c(Cl)c3)Oc3cc4cc(c3O)Oc3ccc(cc3Cl)C[C@H]3NC(=O)[C@H](N)c5ccc(O)c(c5)Oc5cc(O)cc(c5)[C@H](NC3=O)C(=O)N[C@H]4C(=O)N[C@H]3C(=O)N[C@@H]2C(=O)N[C@H](C(=O)NCCCN(C)C)c2cc(O)cc(O[C@H]4O[C@H](CO)[C@@H](O)[C@@H](O)[C@@H]4O)c2-c2cc3ccc2O)O[C@@H](CO)[C@@H](O)[C@@H]1O | 0.12 (≈ 0.0728 µM) |  | 1 (≈ 0.607 µM) | 0.12 (≈ 0.0728 µM) | 0.5 (≈ 0.303 µM) | 0.81 | 0.5 (≈ 0.303 µM) |  | > 128 |  |  |  |  | 
11 | CC(=O)N[C@@H]1[C@H](O[C@@H]2c3ccc(c(Cl)c3)Oc3cc4cc(c3O)Oc3ccc(cc3Cl)C[C@H]3NC(=O)[C@H](N)c5ccc(O)c(c5)Oc5cc(O)cc(c5)[C@H](NC3=O)C(=O)N[C@H]4C(=O)N[C@H]3C(=O)N[C@@H]2C(=O)N[C@H](C(=O)N2CCN(C)CC2)c2cc(O)cc(O[C@H]4O[C@H](CO)[C@@H](O)[C@@H](O)[C@@H]4O)c2-c2cc3ccc2O)O[C@@H](CO)[C@@H](O)[C@@H]1O | 0.5 (≈ 0.304 µM) | 100000 | 2 (≈ 1.21 µM) | 0.12 (≈ 0.0729 µM) | 1 (≈ 0.607 µM) | 0.95 | 0.25 (≈ 0.152 µM) |  |  |  |  |  |  | > 128
12 | NCCCNC(=O)[C@H]1NC(=O)[C@H]2NC(=O)[C@H](NC(=O)[C@@H]3NC(=O)[C@H]4NC(=O)[C@@H](Cc5ccc(c(Cl)c5)Oc5cc3cc(c5O)Oc3ccc(cc3Cl)[C@H]2O)NC(=O)[C@H](N)c2ccc(O)c(c2)Oc2cc(O)cc4c2)c2ccc(O)c(c2)-c2c(O)cc(O)cc21 | 0.06 (≈ 0.0478 µM) | 26000 | 0.12 (≈ 0.0956 µM) | 0.06 (≈ 0.0478 µM) | 0.12 (≈ 0.0956 µM) | 1.25 | 0.12 (≈ 0.0956 µM) |  |  | 32 (≈ 25.5 µM) | 4 (≈ 3.19 µM) | 0.12 (≈ 0.0956 µM) | 32 (≈ 25.5 µM) | 
13 | CC(=O)N[C@@H]1[C@H](O[C@@H]2c3ccc(c(Cl)c3)Oc3cc4cc(c3O)Oc3ccc(cc3Cl)C[C@H]3NC(=O)[C@H](N)c5ccc(O)c(c5)Oc5cc(O)cc(c5)[C@H](NC3=O)C(=O)N[C@H]4C(=O)N[C@H]3C(=O)N[C@@H]2C(=O)N[C@H](C(=O)O)c2cc(O)cc(O[C@H]4O[C@H](CO)[C@@H](O)[C@@H](O)[C@@H]4O)c2-c2cc3ccc2O)O[C@@H](CO)[C@@H](O)[C@@H]1O | 0.12 (≈ 0.0767 µM) |  | 0.5 (≈ 0.32 µM) | 0.25 (≈ 0.16 µM) | 0.5 (≈ 0.32 µM) | 2.64 | 0.25 (≈ 0.16 µM) |  |  |  |  |  |  | > 128
14 | CN(C)CCCNC(=O)[C@H]1NC(=O)[C@H]2NC(=O)[C@H](NC(=O)[C@@H]3NC(=O)[C@H]4NC(=O)[C@@H](Cc5ccc(c(Cl)c5)Oc5cc3cc(c5O)Oc3ccc(cc3Cl)[C@H]2O)NC(=O)[C@H](N)c2ccc(O)c(c2)Oc2cc(O)cc4c2)c2ccc(O)c(c2)-c2c(O)cc(O)cc21 | 0.06 (≈ 0.0468 µM) | 55000 | 0.12 (≈ 0.0935 µM) | 0.016 (≈ 0.0125 µM) | 0.12 (≈ 0.0935 µM) | 0.31 | 0.06 (≈ 0.0468 µM) |  |  | 16 (≈ 12.5 µM) | 8 (≈ 6.23 µM) |  | 32 (≈ 24.9 µM) | 
